ChEMBL document CHEMBL1127061, “Hemicholinium and related lipids: inhibitors of protein kinase C” (J Med Chem, 1993)

What follows are compounds tested against Protein kinase C (PKC) (assay: Inhibition of protein kinase C (PKC) purified from rat brain).
Procedure, shortened: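 Mostly purified rat brain PKC, histone kinase assay on ice-set tubes: 3 nM TPA, 8 μg/mL phosphatidylserine, 1 mM EGTA (no calcium), 4% glycerol, 20 mM Tris-Cl pH 7.4. Started with [γ-32P]ATP (20 μM), MgCl2 10 mM, p-nitrophenyl phosphate 5 mM, lysine-rich histone 240 μg/mL; 30 °C, 10 min; radioactivity counted. Compounds 0.16–160 μg/mL, 2.4% DMSO final; duplicate runs averaged.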

| Structure (SMILES) | IC50 [µM] |
| --- | --- |
| CCCCCCCCCCCCC1(O)C[N+](C)(C)CCO1.[Br-] (configuration not stated) | 13 |
| CCCCCCCCCCCCCCC1(O)C[N+](C)(C)CCO1.[Br-] (configuration not stated) | 7.6 |
| CCCCCCCCCCCCCCCC(=O)C[N+](C)(C)CCCO.[Br-] | 6.9 |
| CCCCCCCCCCCCCCCC1(O)C[N+](C)(C)CCO1.[Br-] (configuration not stated) | 7.3 |
| CCCCCCCCCCCCCCCC(=O)OC(CC(=O)[O-])C[N+](C)(C)C (racemic) [Palmitoyl-carnitine] | 15.8 |
| CCCCCCCCCCC1(O)C[N+](C)(C)CCO1.[Br-] (configuration not stated) | 170 |
| CCCCCCCCCCCCCCCC1(OC)C[N+](C)(C)CCO1.[Br-] (configuration not stated) | 3.9 |
| CCCCCCCCCCCCCCCCCCC1(O)C[N+](C)(C)CCO1.[Br-] (configuration not stated) | 6.5 |
| CCCCCCCCCCCCCCCCCC1(O)C[N+](C)(C)CCO1.[Br-] (configuration not stated) | 7.1 |
| CCCCCCCCCCCCCCCCC1(O)C[N+](C)(C)CCO1.[Br-] (configuration not stated) | 7.6 |
| CCCCCCCCCCCCCCC[C@@]1(O)C[N+](C)(C)C[C@@H](CC(=O)[O-])O1 [HEMIACYLCARNITINIUM] | 49.6 |
| CCCCCCCCCCCCCC1(O)C[N+](C)(C)CCO1.[Br-] (configuration not stated) | 12 |
